From ChEMBL document CHEMBL1138152, “Design and synthesis of novel hydrazide-linked bifunctional peptides as delta/mu opioid receptor agonists and CCK-1/CCK-2 receptor antagonists” (J Med Chem, 2006)

Experiments:
[1] = molecular target: T1, Delta-type opioid receptor (Homo sapiens, UniProt P41143); assay: Inhibition of [35S]GTP-gamma-S binding to human delta opioid receptor expressed in CHO cells; type: functional, cell-based
Outline: (§1)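 CHO-expressed receptor membranes (10 µg) in 50 mM HEPES pH 7.4 with EDTA, 5 mM MgCl2, 30 µM GDP, DTT, 100 mM NaCl, PMSF, BSA and 0.1 nM [35S]GTPγS. Test drug at various concentrations, duplicate or triplicate, 90 min at 30 °C. Nonspecific binding with 10 µM GTPγS.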

[2] = molecular target: T2, Gastrin/cholecystokinin type B receptor (Homo sapiens, UniProt P32239); assay: Displacement of [125I]CCK8 from human CCK2 receptor expressed in HEK293 cells; type: cell-based
T2 sequence (P32239 whole entry): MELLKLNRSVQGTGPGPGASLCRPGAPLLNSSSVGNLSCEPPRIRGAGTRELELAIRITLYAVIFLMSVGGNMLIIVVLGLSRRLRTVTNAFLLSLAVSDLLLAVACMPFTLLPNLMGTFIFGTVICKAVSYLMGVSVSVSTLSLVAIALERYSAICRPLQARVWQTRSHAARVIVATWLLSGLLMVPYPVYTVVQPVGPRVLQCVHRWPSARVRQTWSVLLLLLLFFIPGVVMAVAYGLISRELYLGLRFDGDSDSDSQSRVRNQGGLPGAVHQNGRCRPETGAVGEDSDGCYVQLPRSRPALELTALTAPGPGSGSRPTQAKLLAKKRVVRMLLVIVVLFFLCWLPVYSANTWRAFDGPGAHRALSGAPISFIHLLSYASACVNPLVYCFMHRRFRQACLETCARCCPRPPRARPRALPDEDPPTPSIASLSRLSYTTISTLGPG

[3] = molecular target: T1, Delta-type opioid receptor; assay: Displacement of [3H]DPDPE from human delta opioid receptor expressed in HN9.10 cells; type: cell-based
Outline: (§2)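 Membranes (50 µg) from HN9.10 neuroblastoma cells stably expressing rat MOR or human DOR. Buffer was 50 mM Tris pH 7.4 with bacitracin, bestatin, captopril, PMSF and 1 mg/mL BSA. Radioligand was [3H]DAMGO (MOR) or [3H]DPDPE (DOR), each 1.0 nM, with 10 test concentrations. Incubated 3 h at 25 °C, in duplicate. Nonspecific binding with 10 µM naloxone. Filtration, then scintillation counting.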

Mu-type opioid receptor [4] = molecular target: Mu-type opioid receptor (Cavia porcellus, UniProt P97266); assay: Agonist activity at mu opioid receptor by inhibition of muscle contraction in electrically stimulated isolated guinea pig ileum; type: functional, tissue-based
Outline: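 Longitudinal muscle–myenteric plexus strips from male Hartley guinea pig ileum, 1 g tension, oxygenated Krebs at 37 °C, 15 min equilibration. Stimulated at 0.1 Hz, 0.4 ms, supramaximal voltage. Integrity checked with PL-017 (10 nM). Compound added until maximal inhibition. Inhibition taken as contraction height 1 min before versus 3 min after dosing. IC50 from Hill-equation fit.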

Mu-type opioid receptor [5] = molecular target: T3, Mu-type opioid receptor (Rattus norvegicus, UniProt P33535); assay: Displacement of [3H]DAMGO from rat mu opioid receptor expressed in HN9.10 cells; type: cell-based; outline: as §2
Mu-type opioid receptor [6] = molecular target: T3, Mu-type opioid receptor; assay: (§3) Inhibition of [35S]GTP-gamma-S binding to rat mu opioid receptor expressed in CHO cells; type: functional, cell-based; outline: as §1
[7] = molecular target: Delta-type opioid receptor (Mus musculus, UniProt P32300); assay: Agonist activity at delta opioid receptor by inhibition of muscle contraction in electrically stimulated isolated mouse vas deferens; type: functional, tissue-based
Outline: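 Male ICR mouse vasa deferentia in 20-mL baths, 0.5 g tension, oxygenated Mg-free Krebs at 37 °C; field stimulation 0.1 Hz, 2.0 ms single pulses, supramaximal voltage. Tissue integrity checked with DPDPE (10 nM). Compound added cumulatively until maximal inhibition. Inhibition taken as mean contraction height for 1 min before dosing versus height 3 min after. IC50 from Hill-equation fit by nonlinear least squares.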

[8] = molecular target: T4, Cholecystokinin receptor type A (Homo sapiens, UniProt P32238); assay: Displacement of [125I]CCK8 from human CCK1 receptor expressed in HEK293 cells; type: cell-based
T4 sequence (P32238 whole entry): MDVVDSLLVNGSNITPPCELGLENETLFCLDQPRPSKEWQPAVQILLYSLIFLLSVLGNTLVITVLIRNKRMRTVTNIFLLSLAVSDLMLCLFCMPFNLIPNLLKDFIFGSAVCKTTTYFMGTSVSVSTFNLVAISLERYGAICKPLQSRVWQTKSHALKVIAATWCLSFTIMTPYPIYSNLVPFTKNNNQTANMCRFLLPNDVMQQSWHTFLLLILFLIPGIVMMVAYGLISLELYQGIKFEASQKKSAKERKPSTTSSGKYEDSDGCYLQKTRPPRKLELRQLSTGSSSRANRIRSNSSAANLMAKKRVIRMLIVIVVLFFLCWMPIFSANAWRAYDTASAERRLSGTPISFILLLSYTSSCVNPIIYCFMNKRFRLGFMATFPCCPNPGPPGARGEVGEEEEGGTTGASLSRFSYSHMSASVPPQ

[9] = molecular target: Cholecystokinin receptor (Homo sapiens) (UniProt P32239+P32238); assay: Agonist activity at CCK receptor of guinea pig ileum at 1 uM; type: functional, tissue-based; details: Cavia porcellus, target entry is the homologue from another species
Outline: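 Guinea pig ileum LMMP strips (male Hartley), 20-mL baths, 1 g tension, oxygenated Krebs bicarbonate buffer, 37 °C. Tissue first challenged with 67 mM KCl to set maximal contraction. Test compound added to the bath; agonist activity taken as contraction height as a percentage of the maximal KCl contraction (A50).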

[10] = molecular target: Mu-type opioid receptor (Rattus norvegicus) (UniProt P33535); assay: as §3; type: functional, cell-based; outline: as §1
Sequence of Mu-type opioid receptor (Rattus norvegicus) (P33535 whole entry): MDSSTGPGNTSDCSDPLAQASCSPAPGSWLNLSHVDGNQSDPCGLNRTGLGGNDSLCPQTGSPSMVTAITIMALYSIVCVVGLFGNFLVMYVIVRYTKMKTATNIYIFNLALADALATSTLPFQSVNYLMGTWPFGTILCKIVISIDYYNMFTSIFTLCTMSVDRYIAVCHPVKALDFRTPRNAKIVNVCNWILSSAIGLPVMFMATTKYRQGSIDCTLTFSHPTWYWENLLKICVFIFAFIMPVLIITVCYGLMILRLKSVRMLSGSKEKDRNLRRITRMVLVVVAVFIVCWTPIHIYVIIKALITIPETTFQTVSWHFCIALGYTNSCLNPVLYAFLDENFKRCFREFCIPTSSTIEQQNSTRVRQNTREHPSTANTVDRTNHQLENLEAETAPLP

T3 sequence (P33535 whole entry): as above
Sequence of Delta-type opioid receptor (Mus musculus, UniProt P32300) (P32300 whole entry): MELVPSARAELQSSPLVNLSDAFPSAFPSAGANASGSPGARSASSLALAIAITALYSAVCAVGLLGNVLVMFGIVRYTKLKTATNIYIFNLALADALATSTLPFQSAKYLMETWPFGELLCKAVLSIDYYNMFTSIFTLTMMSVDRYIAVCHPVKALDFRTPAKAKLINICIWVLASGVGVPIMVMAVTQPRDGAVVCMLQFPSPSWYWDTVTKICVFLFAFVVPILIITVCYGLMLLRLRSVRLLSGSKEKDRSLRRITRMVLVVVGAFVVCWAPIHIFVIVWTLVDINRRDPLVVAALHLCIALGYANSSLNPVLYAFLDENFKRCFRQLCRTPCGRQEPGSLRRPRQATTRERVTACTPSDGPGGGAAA
Sequence of Mu-type opioid receptor (Cavia porcellus, UniProt P97266) (P97266 whole entry): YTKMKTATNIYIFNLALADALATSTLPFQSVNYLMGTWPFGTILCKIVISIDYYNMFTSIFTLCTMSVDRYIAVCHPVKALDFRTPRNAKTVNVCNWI
T1 sequence (P41143 whole entry): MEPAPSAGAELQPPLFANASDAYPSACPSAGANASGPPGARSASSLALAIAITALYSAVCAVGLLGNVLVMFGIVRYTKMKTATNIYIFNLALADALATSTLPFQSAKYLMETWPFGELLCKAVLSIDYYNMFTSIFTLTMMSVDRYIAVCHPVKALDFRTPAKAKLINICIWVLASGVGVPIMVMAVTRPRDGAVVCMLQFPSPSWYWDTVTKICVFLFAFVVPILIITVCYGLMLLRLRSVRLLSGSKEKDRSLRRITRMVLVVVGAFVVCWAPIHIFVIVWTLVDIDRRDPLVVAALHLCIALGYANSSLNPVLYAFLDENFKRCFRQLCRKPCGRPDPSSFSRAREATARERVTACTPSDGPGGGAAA

| Structure (SMILES) | EC50 [1] | IC50 [2] | Ki [2] | IC50 [3] | Ki [3] | IC50 (Mu-type opioid receptor [4]) | IC50 (Mu-type opioid receptor [5]) | Ki (Mu-type opioid receptor [5]) | EC50 (Mu-type opioid receptor [6]; read-out: EC50) | IC50 [7] | IC50 [8] | Ki [8] | further results |
| --- | --- | --- | --- | --- | --- | --- | --- | --- | --- | --- | --- | --- | --- |
| CCCC[C@H](NC(=O)[C@@H](Cc1c[nH]c2ccccc12)NC(=O)OC12CC3CC(CC(C3)C1)C2)C(=O)N[C@@H](CC(=O)O)C(=O)N[C@@H](Cc1ccccc1)C(=O)NNC(=O)[C@H](Cc1ccccc1)NC(=O)CNC(=O)[C@@H](C)NC(=O)[C@@H](N)Cc1ccc(O)cc1 | 27 nM | 562 nM | 560 nM | 0.417 nM | 0.23 nM | 640 nM | 195 nM | 88 nM | 10 nM | 38 nM | 851 nM | 840 nM |  |
| CCCC[C@H](NC(=O)[C@@H](Cc1c[nH]c2ccccc12)NC(=O)OC(C)(C)C)C(=O)N[C@@H](CC(=O)O)C(=O)N[C@@H](Cc1ccccc1)C(=O)NNC(=O)[C@H](Cc1ccccc1)NC(=O)CNC(=O)[C@@H](C)NC(=O)[C@@H](N)Cc1ccc(O)cc1 | 74 nM | 10000 nM | > 10000 nM | 93.3 nM | 45 nM | 460 nM | 64.6 nM | 31 nM | 210 nM | 24 nM | 35500 nM | > 10000 nM |  |
| CCCC[C@H](NC(=O)[C@H](CC(=O)O)NC(=O)[C@H](Cc1ccccc1)NN[C@@H](Cc1ccccc1)C(=O)NCC(=O)N[C@H](C)C(=O)N[C@@H](Cc1ccc(O)cc1)C(=O)O)C(=O)N[C@H](Cc1cn(C(=O)OC2C3CC4CC(C3)CC2C4)c2ccccc12)C(=O)O (stereo not given in full) |  |  |  |  |  |  |  |  |  |  |  |  | Emax [1]: 61%; Activity [9]: 0%; Emax [10]: 60% |
| CC(=O)N[C@@H](Cc1c[nH]c2ccccc12)C(=O)N[C@@H](CCCCNC(=O)Nc1ccccc1Cl)C(=O)N[C@@H](CC(=O)O)C(=O)N(C)[C@@H](Cc1ccccc1)C(=O)NNC(=O)[C@H](Cc1ccccc1)NC(=O)CNC(=O)[C@@H](C)NC(=O)[C@@H](N)Cc1ccc(O)cc1 |  |  |  |  | 0.48 nM | 200 nM |  | 0.92 nM |  | 26 nM |  |  | EC50 ([1]; cho): 1.3 nM; Ki ([2]; hek293): 1700 nM; Log IC50 ([2]; hek293): -5.76; Log IC50 [3]: -8.95; Log IC50 (Mu-type opioid receptor [5]): -8.67; EC50 (Mu-type opioid receptor [6]; cho, read-out: EC50): 15 nM; Ki ([8]; hek293): 1000 nM; Log IC50 ([8]; hek293): -5.99 |
| CCCC[C@H](NC(=O)[C@H](Cc1c[nH]c2ccccc12)NC(C)=O)C(=O)N[C@@H](CC(=O)O)C(=O)N(C)[C@@H](Cc1ccccc1)C(=O)NNC(=O)[C@H](Cc1ccccc1)NC(=O)CNC(=O)[C@@H](C)NC(=O)[C@@H](N)Cc1ccc(O)cc1 |  |  |  |  | 5.2 nM | 62 nM |  | 5.3 nM |  | 5.1 nM |  |  | EC50 ([1]; cho): 0.53 nM; Log IC50 [3]: -7.97; Log IC50 (Mu-type opioid receptor [5]): -7.96; EC50 (Mu-type opioid receptor [6]; cho, read-out: EC50): 5.2 nM |
| CCCC[C@H](NC(=O)[C@@H](Cc1c[nH]c2ccccc12)NC(=O)OC1C2CC3CC(C2)CC1C3)C(=O)N[C@@H](CC(=O)O)C(=O)N[C@@H](Cc1ccccc1)C(=O)NNC(=O)[C@H](Cc1ccccc1)NC(=O)CNC(=O)[C@@H](C)NC(=O)[C@@H](N)Cc1ccc(O)cc1 (stereo not given in full) | 5.6 nM | 933 nM | 930 nM | 7.76 nM | 3.4 nM | 1200 nM | 37.2 nM | 16 nM | 240 nM | 84 nM | 575 nM | 560 nM |  |
| CCCC[C@H](NC(=O)[C@H](N)Cc1c[nH]c2ccccc12)C(=O)N[C@@H](CC(=O)O)C(=O)N[C@@H](Cc1ccccc1)C(=O)NNC(=O)[C@H](Cc1ccccc1)NC(=O)CNC(=O)[C@@H](C)NC(=O)[C@@H](N)Cc1ccc(O)cc1 | 9.4 nM | 9330 nM | 9300 nM | 3.24 nM | 1.4 nM | 81 nM | 1.2 nM | 0.51 nM | 9.6 nM | 26 nM | 10200 nM | 10000 nM | EC50 (Mu-type opioid receptor [6]; read-out: Log EC50 (converted)): 9.77 nM |
| CCCC[C@@H](C(=O)N[C@@H](CC(=O)O)C(=O)N[C@@H](Cc1ccccc1)C(=O)NNC(=O)[C@H](Cc1ccccc1)NC(=O)CNC(=O)[C@@H](C)NC(=O)[C@@H](N)Cc1ccc(O)cc1)N(C)C(=O)[C@@H](Cc1c[nH]c2ccccc12)NC(=O)OC(C)(C)C | 26 nM | 1550 nM | 1500 nM | 2 nM | 0.82 nM |  | 47.9 nM | 20 nM | 0.64 nM | 42 nM | 1910 nM | 1900 nM |  |
| CCCC[C@H](NC(=O)[C@H](Cc1c[nH]c2ccccc12)NC(C)=O)C(=O)N[C@@H](CC(=O)O)C(=O)N[C@@H](Cc1ccccc1)C(=O)NNC(=O)[C@H](Cc1ccccc1)NC(=O)CNC(=O)[C@@H](C)NC(=O)[C@@H](N)Cc1ccc(O)cc1 | 54 nM | 1320 nM | 1300 nM | 53.7 nM | 23 nM | 28 nM | 61.7 nM | 26 nM | 76 nM | 36 nM |  |  |  |
| CCCC[C@H](NC(=O)[C@H](Cc1c[nH]c2ccccc12)NC(=O)OC(C)(C)C)C(=O)N[C@@H](CC(=O)O)C(=O)N[C@@H](Cc1ccccc1)C(=O)NNC(=O)[C@H](Cc1ccccc1)NC(=O)CNC(=O)[C@@H](C)NC(=O)[C@@H](N)Cc1ccc(O)cc1 | 27 nM | 3980 nM | 3800 nM | 138 nM | 59 nM | 55 nM | 55 nM | 24 nM | 9.5 nM | 230 nM | 4070 nM | 4100 nM |  |
